Results on 8 molecules are retold here after ChEMBL document CHEMBL1143175, “Inactivation of human neutrophil elastase by 1,2,5-thiadiazolidin-3-one 1,1 dioxide-based sulfonamides” (Bioorg Med Chem, 2008).

Activity calls are given as the source filed them. No cut-off for these calls is given here.

Experiment [1] concerns the target T1, Neutrophil elastase (Homo sapiens) (UniProt P08246).
T1 sequence (whole entry): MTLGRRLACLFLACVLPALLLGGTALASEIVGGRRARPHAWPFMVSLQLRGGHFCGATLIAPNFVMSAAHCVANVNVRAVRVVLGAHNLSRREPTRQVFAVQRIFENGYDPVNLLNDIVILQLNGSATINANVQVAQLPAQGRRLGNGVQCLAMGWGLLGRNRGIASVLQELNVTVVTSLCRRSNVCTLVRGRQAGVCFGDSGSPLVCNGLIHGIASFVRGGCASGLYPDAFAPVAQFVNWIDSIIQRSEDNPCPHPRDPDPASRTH
Nature of the experiment: Ratio of Kinact to KI for human neutrophil elastase. In outline:
(§1)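 Human neutrophil elastase, progress curve method: 10 nM enzyme added to inhibitor plus 105 µM MeOSuc-Ala-Ala-Pro-Val p-nitroanilide in 0.1 M HEPES/0.5 M NaCl, pH 7.25, 2.5% DMSO. Absorbance followed at 410 nm for 10 min and fitted to the progress curve equation. Apparent second-order constants kinact/KI determined in duplicate.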

Experiment [2] has as its target T2, Cathepsin G (Homo sapiens) (UniProt P08311).
T2 sequence (whole entry): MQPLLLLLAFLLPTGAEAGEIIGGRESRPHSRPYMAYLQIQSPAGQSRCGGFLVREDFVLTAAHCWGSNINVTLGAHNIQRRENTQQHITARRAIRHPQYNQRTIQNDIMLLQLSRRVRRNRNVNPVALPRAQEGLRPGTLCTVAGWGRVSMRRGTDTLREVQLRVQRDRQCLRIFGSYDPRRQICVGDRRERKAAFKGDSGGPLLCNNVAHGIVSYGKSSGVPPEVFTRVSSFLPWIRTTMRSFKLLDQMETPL
Nature of the experiment: Ratio of Kinact to KI for human cathepsin G. Summed up:
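Neutrophil cathepsin G incubated with inhibitor at an [I]/[E] ratio of 250 for 30 min. Substrate N-succinyl-Ala-Ala-Pro-Phe p-nitroanilide (85 mM stock in DMSO) then added, and absorbance monitored at 410 nm for 10 min.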

Experiment [3] deals with T1, Neutrophil elastase (Homo sapiens). Briefly: Inhibition of human neutrophil elastase. As to conditions: TDE = time-dependent effect. In outline: as §1
The species named for experiment [4] is Bos taurus. Nature of the experiment: Inhibition of bovine trypsin. As to conditions: TDE = time-dependent effect. Summed up:
(§2)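 Incubation method: bovine trypsin (5 µM final) incubated with excess inhibitor (0.125 mM final) in 0.025 M phosphate/0.1 M NaCl, pH 7.51, 1% DMSO, in a constant temperature bath. Aliquots taken over time, residual activity read with N-p-tosyl-Gly-Pro-Lys p-nitroanilide at 410 nm for 60 s. kobs from ln(v/v0) versus time, mean of two determinations, reported as kobs/[I].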

The target in experiment [5] is T3, Myeloblastin (Homo sapiens) (UniProt P24158).
T3 sequence (whole entry): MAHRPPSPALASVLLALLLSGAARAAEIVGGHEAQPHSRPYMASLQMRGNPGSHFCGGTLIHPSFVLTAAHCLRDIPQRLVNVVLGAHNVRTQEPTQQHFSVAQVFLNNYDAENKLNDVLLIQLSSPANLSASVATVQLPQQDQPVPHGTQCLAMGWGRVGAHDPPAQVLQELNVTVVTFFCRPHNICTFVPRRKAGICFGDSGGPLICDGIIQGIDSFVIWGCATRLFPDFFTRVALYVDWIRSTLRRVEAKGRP
Nature of the experiment: Ratio of Kinact to KI for human PR3. Summed up: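 Human proteinase 3 (34.5 nM final) with inhibitor (8.6 µM final) and Boc-Ala-Ala-NVa-SBzl plus 5,5′-dithio-bis(2-nitrobenzoic acid) in 0.1 M HEPES/0.5 M NaCl, pH 7.25. Absorbance change monitored at 410 nm for 2 min; inhibitor:enzyme ratio 250.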

The species named for experiment [6] is Bos taurus. Briefly: Ratio of Kobs to [I] for bovine trypsin. Summed up: as §2

Take `CCCC1C(=O)N(CS(=O)(=O)N[C@@H](CCCCNC(=O)OCc2ccccc2)C(=O)OC)S(=O)(=O)N1C` (some centres undefined): the Ratio in experiment [1] was 6900 M⁻¹ s⁻¹. The result in experiment [2] and in experiment [5] was inactive. Besides, the Activity result in experiment [3] and in experiment [4] was “tde” in each case.
For `CCCC1C(=O)N(CS(=O)(=O)N[C@H](Cc2ccccc2)C(=O)OC)S(=O)(=O)N1C` (some centres undefined), in experiment [1], the Ratio was 9760 M⁻¹ s⁻¹. Further, the result in experiment [2] and in experiment [5] was inactive. In addition, the Activity result in experiment [3] and in experiment [4] was “tde” throughout.
Take `CCCC1C(=O)N(CS(=O)(=O)N[C@@H](COCc2ccccc2)C(=O)OC)S(=O)(=O)N1C` (some centres undefined): the Ratio in experiment [1] amounted to 16900 M⁻¹ s⁻¹; in experiment [6] it was 60. Further, the outcome in experiment [2] and in experiment [5] was inactive. Also, the Activity entry in experiment [3] and in experiment [4] was “tde” each time.
Take `CCCC1C(=O)N(CS(=O)(=O)N[C@@H](Cc2ccccc2)C(=O)OC)S(=O)(=O)N1C` (some centres undefined): the Ratio in experiment [1] amounted to 41800 M⁻¹ s⁻¹; in experiment [6] it was 50. Moreover, the outcome in experiment [2] and in experiment [5] was inactive. Also, the Activity result in experiment [3] and in experiment [4] was “tde” each time.
Regarding `CCCC1C(=O)N(CS(=O)(=O)N[C@@H](C)C(=O)OC)S(=O)(=O)N1C` (some centres undefined), the Ratio in experiment [1] came to 1050 M⁻¹ s⁻¹. For the same molecule, the outcome in experiment [2] and in experiment [5] was inactive. Further, the Activity entry in experiment [3] and in experiment [4] was “tde” throughout.
On to `CCCC1C(=O)N(CS(=O)(=O)N[C@@H](CO)C(=O)OC)S(=O)(=O)N1C` (some centres undefined), for which the Ratio in experiment [1] amounted to 1100 M⁻¹ s⁻¹; in experiment [6], 12. Moreover, the result in experiment [2] and in experiment [5] was inactive. Further, the Activity result in experiment [3] and in experiment [4] was “tde” throughout.
In the case of `CCCC1C(=O)N(CS(=O)(=O)N[C@@H](CCC)C(=O)OC)S(=O)(=O)N1C` (some centres undefined), the values for the Ratio in experiment [1] and in experiment [6] were 34600 M⁻¹ s⁻¹ and 19, respectively. For the same molecule, the outcome in experiment [2] and in experiment [5] was inactive. The Activity entry in experiment [3] and in experiment [4] was “tde” in each case.
Regarding `CCCC1C(=O)N(CS(=O)(=O)N[C@@H](CCCCN)C(=O)OC)S(=O)(=O)N1C` (some centres undefined), in experiment [1], the Ratio turned out to be 12900 M⁻¹ s⁻¹. Besides, the result in experiment [2] and in experiment [5] was inactive. Also, the Activity entry in experiment [3] and in experiment [4] was “tde” each time.
